The source of these data is the array DNA melting data of Ke et al. (doi:10.1101/2024.01.08.574731).

Data set [1] is described as follows: folding enthalpy; higher = less favourable; fluorescence melt of hairpins on a sequencing array, two-state fit. The conditions noted are these: sodium 0.088 M. The method in brief: (§1)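 Melting temperature and folding enthalpy were obtained by bootstrapped two-state fitting. Fits used Cy3 fluorescence of library hairpins with annealed Cy3 and quencher oligos on a sequenced MiSeq flow cell, imaged in 50 mM Na-HEPES pH 8.0, 25 mM NaCl in 2.5 °C steps up to 60 °C and normalised to pre-quench Cy3 and control constructs. Four replicates were combined by inverse-variance weighting, and fitted temperatures were raised by 9.35 °C to match UV melts.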

Data set [2] in a line: melting temperature; fluorescence melt of hairpins on a sequencing array, two-state fit, raised by 9.35 °C to match UV melts. The conditions noted are these: sodium 0.088 M. The method in brief: as §1

Take GCGCCAGGAAACTGGTGC ((.((((....)))).)): in data set [1], the folding enthalpy was -30.6 kcal/mol. In addition, the Tm in data set [2] came to 65 °C.
As for GCGCCCGGAAACAGGCGC (((((.(....).))))), the folding enthalpy in data set [1] is -31.7 kcal/mol. Also, the Tm in data set [2] was 66.7 °C.
In the case of GCGCCGCGAAAGCAGGGC ((.(.((....)).).)), the folding enthalpy in data set [1] is -13.1 kcal/mol. In addition, in data set [2], the Tm was 57.4 °C.
In the case of GCGCCGCGAAAGCCGGGC ((.(.((....)).).)), in data set [1], the folding enthalpy was -15.8 kcal/mol. Moreover, in data set [2], the Tm came to 55.3 °C.
For GCGCCGCGAAAGCGCCGC (((.(((....))).))) the same measures were -22.4 kcal/mol and 65.2 °C.
On to GCGCCTCGAAAGAGCCGC (((.(((....))).))), for which the folding enthalpy in data set [1] was -37.9 kcal/mol. Also, the Tm in data set [2] turned out to be 52.2 °C.
The like results for GCGCGACGAAAGTCACGC (((.(((....))).))) were, in that order, -36.3 kcal/mol and 68.9 °C.
For GCGCGAGCGAAAGCTCGC (((..(((....)))))) the same measures were -6.17 kcal/mol and 69.1 °C.
As for GCGCGAGGAAACCCGCGC (((((.(....).))))), in data set [1], the folding enthalpy was -33.8 kcal/mol. Moreover, in data set [2], the Tm came out at 69.1 °C.
On to GCGCGCCCGAAAGGGCGC (((..(((....)))))), for which the folding enthalpy in data set [1] was -4.64 kcal/mol. Also, the Tm in data set [2] came to 68.4 °C.
For GCGCGCGAAAGCGAACGC ((((((....)))..))), in data set [1], the folding enthalpy is -22.9 kcal/mol. In addition, in data set [2], the Tm stood at 60 °C.
On to GCGCGCGAAAGCGCCCGC ((((((....)))..))), for which, in data set [1], the folding enthalpy was -9.74 kcal/mol. The Tm in data set [2] came out at 45.8 °C.
With GCGCGCGAAAGCGGCCGC ((((((....)))..))), the folding enthalpy in data set [1] was -15.3 kcal/mol. Besides, in data set [2], the Tm came out at 59 °C.
Turning to GCGCGCGAAAGCGTACGC ((((((....)))..))), the folding enthalpy in data set [1] is -17.5 kcal/mol. Moreover, in data set [2], the Tm turned out to be 61.5 °C.
As to GCGCGGCGAAAGCCATGC ((..(((....)))..)), in data set [1], the folding enthalpy was -16.4 kcal/mol. In data set [2], the Tm amounted to 53.3 °C.
GCGCGGCGAAAGCCTTGC ((..(((....)))..)): the folding enthalpy in data set [1] was -16 kcal/mol. For the same sequence, the Tm in data set [2] came out at 46.1 °C.
Consider GCGCGGGGAAACCCGCAC (.(((((....))))).), for which the folding enthalpy in data set [1] is -8.32 kcal/mol. Further, the Tm in data set [2] amounted to 53.9 °C.
As to GCGCTACCGAAAGGTCGC (((..(((....)))))), the folding enthalpy in data set [1] was -30.8 kcal/mol. Further, the Tm in data set [2] was found to be 51.4 °C.
For the sequence GCGCTACGAAAGTACCGC (((.(((....))).))), the folding enthalpy in data set [1] was -36.1 kcal/mol. In addition, the Tm in data set [2] came out at 48.5 °C.
The like results for GCGCTCCGAAAGGATCGC (((.(((....))).))) were, in that order, -41 kcal/mol and 59.2 °C.
GCGCTCGAAAGAGCCCGC ((((((....)))..))): in data set [1], the folding enthalpy is -11.8 kcal/mol. For the same sequence, the Tm in data set [2] was determined as 43.4 °C.
As to GCGCTCGAAAGAGGCCGC ((((((....)))..))), the folding enthalpy in data set [1] was -16.5 kcal/mol. The Tm in data set [2] worked out at 47.5 °C.
On to GCGCTCGAAAGAGTTCGC ((((((....)))..))), for which the folding enthalpy in data set [1] was -22.1 kcal/mol. The Tm in data set [2] amounted to 43.8 °C.
Regarding GCGCTCGGAAACAAGCGC (((((.(....).))))), the folding enthalpy in data set [1] was -46.7 kcal/mol. In addition, the Tm in data set [2] was 55.9 °C.
As to GCGCTCGGAAACGAGCAC (.(((((....))))).), in data set [1], the folding enthalpy was -10.4 kcal/mol. Further, the Tm in data set [2] was 51.5 °C.
As to GCGCTCGGAAACGGGTGC ((.(.((....)).).)), in data set [1], the folding enthalpy is -53.1 kcal/mol. For the same sequence, the Tm in data set [2] came out at 51.6 °C.
GCGCTGACGAAAGTCCGC (((..(((....)))))): the folding enthalpy in data set [1] is -25.1 kcal/mol. Besides, the Tm in data set [2] is 51 °C.
In the case of GCGCTGCGAAAGCCGTGC ((.(.((....)).).)), in data set [1], the folding enthalpy was -21.5 kcal/mol. In addition, the Tm in data set [2] came to 51.9 °C.
With GCGCTGCGAAAGCGGTGC ((.(.((....)).).)), the folding enthalpy in data set [1] is -31.8 kcal/mol. In addition, the Tm in data set [2] is 66.7 °C.
Consider GCGCTGGGAAACTAGCGC (((((.(....).))))), for which the folding enthalpy in data set [1] was -32.4 kcal/mol. The Tm in data set [2] is 67.1 °C.
For GCGCTTCGAAAGAATCGC (((.(((....))).))) the same measures were -41.3 kcal/mol and 51.8 °C.
For GCGCTTGGAAACAGGCGC ((((.((....)).)))) the same measures were -40.6 kcal/mol and 61.7 °C.
Consider GCGGAAACCCGC ((((....)))), for which the folding enthalpy in data set [1] is -20.9 kcal/mol. The Tm in data set [2] came to 50.2 °C.
As for GCGGAAAGCCGC ((((....)))), in data set [1], the folding enthalpy is -16.3 kcal/mol. Also, in data set [2], the Tm is 48.5 °C.
For GCGGAAATCCGC ((((....)))) the same measures were -20.4 kcal/mol and 51.6 °C.
GCGGAACGAAAGTTGCGC (((.(((....))).))): the folding enthalpy in data set [1] was -35.6 kcal/mol. Moreover, the Tm in data set [2] was determined as 67.9 °C.
Consider GCGGAACGAAAGTTTCGC (((.(((....))).))), for which the folding enthalpy in data set [1] is -51.9 kcal/mol. In data set [2], the Tm stood at 64.8 °C.
